The record followed here is PubChem BioAssay AID624466 (The Scripps Research Institute Molecular Screening Center, 2012).

In all, about 360,000 compounds went through this assay and about 5,400 (1.5%) were called active. Many of the other results were omitted from the sample, so actives are more common in it than they were. Unmarked numbers belong to inactive results.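 The calls were made as follows: active = inhibition above a per-plate cutoff, the mean inhibition of test compounds on that plate plus 3 SD (cut at about 49% in these data); inactive = the rest.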

The target in this assay is Trace amine-associated receptor 1 (Homo sapiens) (UniProt Q96RJ0). The assay can be described thus: human TAAR1 antagonists, primary screen, Fluo-8 calcium fluorescence, CHO RD-HGA16 cells (AID 624466).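 Also: 0% = DMSO plus EC80 beta-PEA response and 100% = DMSO alone without agonist.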 The settings on record: CHO RD-HGA16 TAAR1, Fluo-8 calcium fluorescence, antagonist; at 3 µM; hits give high values. A digest of the protocol: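 Material: RD-HGA16 CHO cells with stable hTAAR1 and Gα16; Dosing: single nominal final test compound concentration of 3 µM; Schedule: seeding 17-24 h prior, 75-min 37 °C, 30-min RT dye loading; Detection: kinetic Fluo-8 calcium fluorescence measurement; Measure: % inhibition from peak post-agonist over basal fluorescence ratio; Benchmarks: vehicle and agonist controls.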
Sequence of Trace amine-associated receptor 1 (Homo sapiens) (Q96RJ0 whole entry, looked up): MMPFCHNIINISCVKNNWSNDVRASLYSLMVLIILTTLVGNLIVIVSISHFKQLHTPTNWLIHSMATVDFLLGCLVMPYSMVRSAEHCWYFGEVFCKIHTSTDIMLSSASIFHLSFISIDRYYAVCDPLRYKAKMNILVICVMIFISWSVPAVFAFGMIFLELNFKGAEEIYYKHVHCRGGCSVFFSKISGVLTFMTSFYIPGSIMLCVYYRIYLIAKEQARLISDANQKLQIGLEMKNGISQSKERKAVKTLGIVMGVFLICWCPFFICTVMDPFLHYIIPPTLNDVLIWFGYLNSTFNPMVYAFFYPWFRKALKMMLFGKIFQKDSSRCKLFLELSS
For the molecule `O=C(NCc1ccccc1)[C@H]1CCCN1C(=O)[C@H]1CCCN1C(=O)c1cc(F)cc(F)c1`, the inhibition is -9.09%.
Consider `CSCCC(NC(=O)COc1ccccc1)C(=O)OCc1ccc(Cl)cc1` (stereo unspecified), for which the inhibition was 22.9%.
Under `COc1ccccc1N1CCN(C(=O)Cn2nnc(-c3cccs3)n2)CC1` stands 2.09%.
Under `COC(=O)c1sc(-c2ccc(C(C)(C)C)cc2)cc1NC(=O)/C=C/C(=O)O` stands 69.3% (active); under `OC(c1ccccc1)(c1ccccc1)C1CCN(CCCOc2ccccc2)CC1`, 19.2%; under `Cc1ccc2nc(-c3ccc(CN4CCC(n5cc(-c6ccccc6)[nH]c5=O)CC4)cc3)c(-c3ccccc3)nc2c1`, 14.1%.
Under `O=C(NCCc1c[nH]c2ccccc12)C1CCN(Cc2ccc(Br)cc2)CC1` stands 2.79%.
Turning to `C/C(=N\Nc1nc(Nc2ccccc2)nc(N2CCOCC2)n1)c1cccs1`, the inhibition was 9.62%.
Consider `CS(=O)(=O)c1ccc(-c2nnn(CC(=O)Nc3ccc4c(c3)OCCO4)n2)cc1`, for which the inhibition is 21%.
Under `C[N+](C)(C)CCNC(=O)c1c[nH]c2ccccc12` stands -17.1%; under `COc1ccc(CNC(=O)COC(=O)c2sccc2C)cc1OC`, -9.87%; under `COc1ccc(N2c3ccccc3CN(Cc3ccccc3)[C@@H](C)[C@H]2Cc2ccc(-c3ccccc3)cc2)cc1`, -11.9%.
Under `O=C(NC1CCC(O)CC1)c1ccccc1OCc1ccc(F)cc1` (stereo unspecified) stands -21.4%; under `CCOC(=O)c1cccc(NC(=O)CN(c2ccc(C)cc2)S(=O)(=O)c2c(C)noc2C)c1`, 72.2% (active).
`Cc1cccc(N(C)C(=O)CN2C(=O)COc3ccc(S(=O)(=O)N4CCCCCC4)cc32)c1`: the inhibition was 28.5%.
Regarding `Cc1ccc(F)cc1S(=O)(=O)Nc1cccc(C(=O)N2CCCC(C(N)=O)C2)c1` (stereo unspecified), the inhibition was -13.3%.
Under `Cc1nc(NC(=O)C(C)(C)C)sc1[N+](=O)[O-]` stands -6.34%; under `CNC(=O)C1CC(=O)N(Cc2ccc3c(c2)OCO3)C(=Nc2ccc(F)cc2)S1` (stereo unspecified), 11.3%; under `O=C(C1=C[C@H](c2coc3ccccc3c2=O)C[C@H](OCc2ccc(CO)cc2)O1)N1CCOCC1`, 17.7%.
Under `CC(=O)c1c(C)[nH]c(C(=O)COC(=O)c2cccc(S(=O)(=O)N(C)c3ccccc3)c2)c1C` stands 81.8% (active).
In the case of `Cc1ccc(CNC(=O)c2ccccc2CCc2ccccc2)cc1`, the inhibition is 49.7% (active).
Under `N#Cc1ccc(-c2nc3cc(C#N)c(C#N)cc3nc2-c2ccccc2)cc1C#N` stands -9.51%; under `COC(=O)c1ccccc1SC1CC(=O)N(c2cccc(C)c2)C1=O` (stereo unspecified), -3.32%.
For `CCC(C(=O)Nc1ccc(C(C)C)cc1)c1ccccc1` (stereo unspecified), the inhibition was 83.9% (active).
`COc1ccc(/C=C/C(=O)OCC(=O)NC2CCCCCC2)cc1OC`: the inhibition was -27.2%.
Under `O=C(NCc1ccccc1)[C@H]1CCCN1C(=O)[C@@H]1CCCN1C(=O)c1ccc(Cl)cc1Cl` stands -4.49%; under `CN(c1ccccc1)S(=O)(=O)c1ccc(Cl)c(C(=O)OCC(N)=O)c1`, -0.08%; under `CCN(CC)c1ccc(/C=N/NC(=O)c2cnccn2)c(O)c1`, 48.9% (active).
Regarding `C=CC1=CCN(S(=O)(=O)C(C)(C)C)[C@@H]1CCO`, the inhibition was -20.8%.
Under `COC(=O)[C@]1(C)N[C@H](c2ccc(-c3ccc(Cl)c(Cl)c3)cc2)[C@@H]2C(=O)N(C)C(=O)[C@@H]21` stands 20.9%; under `Cn1c(SCC(=O)N2CCCc3ccccc32)nc2ccccc2c1=O`, 59.3% (active); under `Nc1ncnc2c1ncn2[C@@H]1O[C@H](C(=O)N[C@@H](CCc2ccccc2)C(=O)N2CCCN(Cc3cccs3)CC2)[C@@H](O)[C@H]1O`, 3.27%.
As to `Cn1c(C(=O)NCCN2CCc3ccccc3C2)cc2c(=O)[nH]c3ccccc3c21`, the inhibition is 4.74%.
Under `O=c1[nH]c(CSc2ncc(-c3ccc(F)cc3)n2Cc2ccco2)nc2ccccc12` stands 67.8% (active); under `COc1ccc(OC)c(CNC(=O)Cn2nc(C)c3c(C)n(-c4ccc(C)cc4)nc3c2=O)c1`, -15.7%; under `O=C(COC(=O)COc1ccccc1F)Nc1cccc(S(=O)(=O)N2CCCCC2)c1`, -6.77%.
For the molecule `O=C1C=C(c2ccc(Cl)cc2)C(=O)N1Nc1ccccc1`, the inhibition was 74.6% (active).
In the case of `O=S1(=O)c2c(cccc2N2CCCC2)O[C@H](COCc2ccccc2)CN1C1CC1`, the inhibition is 23.8%.
Under `Cc1nc(N2CCOCC2)c2c(C)c(C(=O)Nc3ccc(C(F)(F)F)cc3)sc2n1` stands 15.7%.
Consider `O=C(NCCCc1ccccc1)C1CCC(=O)N(CCc2ccc(Cl)cc2)C1` (stereo unspecified), for which the inhibition is 2.14%.
For `C[C@H](CO)N1C[C@H](C)[C@@H](CN(C)C(=O)Nc2ccccc2F)OCc2cn(nn2)CCCC1=O`, the inhibition was 6.99%.
Turning to `COC(=O)c1ccc(C2NC(=O)NC(C)=C2C(=O)N(C)C)cc1` (stereo unspecified), the inhibition is -4.25%.
For the molecule `COc1cccc(/C=C(/CC(=O)Nc2ccc(N3CCOCC3)cc2)c2nc3ccccc3s2)c1`, the inhibition was -10.9%.
Under `O=C(NCCCc1ccccc1)C(=O)c1c[nH]c2ccccc12` stands -6.38%.
Under `Brc1ccc(-c2csc(N/N=C/c3cccnc3)n2)cc1` stands 15.8%; under `COC(=O)c1c(-c2ccc(OC)cc2)c2c(c3c4ccccc4n(S(=O)(=O)c4ccc(C)cc4)c13)C(=O)N(C)C2`, -15.3%.
Regarding `COc1ccc(-c2ccc3c(n2)CCCN3S(=O)(=O)c2ccc(C)cc2)cc1`, the inhibition is 24%.
Under `CCC(C(=O)Nc1c(C)cccc1C)n1c(-c2cc(C)cs2)nc2ccccc21` (stereo unspecified) stands -17.6%.
Under `Cc1cc(C)c(SCCc2ccncc2)c(C)c1` stands 11.4%.
On to `CCN(CC)c1ccc2oc(=O)c(C)nc2c1`, for which the inhibition is 49.8% (active).
Under `COC(=O)[C@]12C[C@H](CC(=O)NCc3ccc(OC)c(OC)c3)C(=O)N(Cc3ccccc3)C1=C[C@H](C(C)C)O[C@@H]2C1CC1` stands -4.52%.
Take `O=[N+]([O-])c1ccc(N/N=C/c2ccccc2)cc1`: the inhibition is 61.6% (active).
Under `CCCCNC(=O)CCn1nc(-c2ccc(Cl)cc2)ccc1=O` stands -14.1%; under `CCc1ccc(S(=O)(=O)Nc2cc3c(cc2N2CCCCC2)n(C)c(=O)c(=O)n3C)cc1`, -20.8%.
In the case of `CCOC(=O)C(C)N(c1ccccc1Cl)S(C)(=O)=O` (stereo unspecified), the inhibition is -3.03%.
Under `CCc1cccc(CC)c1N1C(=O)CC(Sc2ccccc2N)C1=O` (stereo unspecified) stands -2.71%; under `Cc1ccc(C)c(N2CCN(C(=O)CCCCCn3c(=S)[nH]c4ccc(N5CCOCC5)cc4c3=O)CC2)c1`, 75% (active); under `COc1cccc(-c2nnc(N(C)C(=O)c3ccno3)s2)c1`, 8.59%.
Under `NC(=O)C1CCN(C(=O)c2cn(-c3ccccc3)nc2-c2cccnc2)CC1` stands -9.79%; under `O=C(NCCN1CCOCC1)c1ccc2c(c1)N(Cc1cccc(Cl)c1)C(=O)c1ccccc1S2(=O)=O`, -0.54%; under `COc1ccc(C(=O)OC(C)C(=O)NC2CCCC2)cc1S(=O)(=O)N1CCOCC1` (stereo unspecified), -9.55%.
Under `Cc1ccccc1NC(=O)Cc1nc(COC(=O)C(C)(C)Oc2ccc(Cl)cc2)cs1` stands 64.8% (active); under `CC(=O)N1Cc2cc(C(=O)NCc3cccc(F)c3)nc(-c3cccc(C4=CCCCC4)c3)c2[C@H]1CCO`, 18.2%; under `CCc1ccccc1OCC(=O)Nc1ccc(C)c(S(=O)(=O)N2CCCCCC2)c1`, 53.6% (active).
As for `CC(=O)C1=CCC(c2ccccc2)N(S(=O)(=O)c2ccc(C)cc2)C1` (stereo unspecified), the inhibition is -17.1%.
Under `Cn1cccc1C(=O)NNC(=O)COc1ccc(Br)cc1` stands 8.71%; under `O=C(NCc1ccccc1)[C@H]1CCCN1C(=O)[C@H]1CCCN1C(=O)N1CCOCC1`, 15.4%; under `COc1ccc(OC)c(CNC(=O)c2cc(=O)[nH]c3ccc(S(=O)(=O)N4CCCC4)cc23)c1`, -12.7%.
Under `O=C(Nc1ccc(-c2nnc(-c3ccccc3)o2)cc1)c1ccc(Br)o1` stands 71% (active).
Under `N#Cc1cccc(C(=O)NCC2CCN(C(=O)C(=O)c3cc4ccccc4o3)CC2)c1` stands -5.41%; under `CCCCCn1nnnc1-c1nc2cc3ccccc3cc2[nH]c1=O`, 21.1%.
On to `CCOC(=O)N1C(=O)C[C@](Sc2ccc(C)cc2)(C(=O)OC)[C@H]1c1ccccc1`, for which the inhibition was 6.96%.
Consider `S=C(NCCc1ccccc1)N1CCn2cccc2C1c1ccncc1` (stereo unspecified), for which the inhibition was 76.5% (active).
Under `COc1ccc(N/N=C2/CCCCC2=O)cc1` stands -11.3%.
For the molecule `O=C(Cn1c(N2CCN(C/C=C/c3ccccc3)CC2)nc2ccccc21)c1ccccc1`, the inhibition is 10.7%.
Under `COc1cccc(CC(=O)N2CCN(C(=O)C(=O)c3cccc(C(F)(F)F)c3)CC2)c1` stands 15.5%; under `COc1ccc(CC(N)c2csc(NC(=O)Cc3ccccc3)n2)cc1` (stereo unspecified), 15.7%; under `CC(C)(C)NC(=O)C(CCc1ccccc1)n1c(=O)c(-c2ccccc2)nc2ccccc21` (stereo unspecified), -53.9%.
Under `COCc1cc(N2CCN(C(=O)OC(C)(C)C)C[C@@H]2C)ccc1N1CCN(Cc2ccccc2)[C@H](C)C1` stands -3.16%; under `Cc1nn(-c2ccccc2)c(C)c1NC(=O)CCl`, -8.39%; under `COc1ccc(CCNC2=C(Cl)C(=O)N(Cc3ccccc3)C2=O)cc1OC`, 63% (active).
As for `CC(=O)n1cc([C@H]2C=C(C(=O)N3CCOCC3)O[C@@H](OCc3ccc(CO)cc3)C2)c2ccccc21`, the inhibition is 51.8% (active).
As for `CC1CCCN(c2cccc3c2S(=O)(=O)N(Cc2ccc(F)cc2)[C@@H](C)[C@H](c2ccccc2)O3)C1` (stereo partly specified), the inhibition was -13.7%.
Under `C/C(=N\Nc1ccccc1)c1cccs1` stands 8.01%.
Under `COc1ccc2[nH]c(=O)c(CN(Cc3cccnc3)S(=O)(=O)c3ccccc3F)cc2c1` stands 69.4% (active); under `CCOc1cc(N2CCOCC2)c(OCC)cc1NC(=O)C1=NN(c2cccc(C)c2)C(=O)CC1`, 44.9%.
Under `CCc1ccc(C2=CC(=O)CC(C)(C)C2=O)cc1` stands -8.28%.
`Cc1ccc(C(=O)N/C(=C\c2ccc(F)cc2)C(=O)NCCN2CCOCC2)cc1`: the inhibition is 0.72%.
Under `COc1ccc(CN(C)C(=O)Cc2c[nH]c3ccccc23)c(OC)c1OC` stands 4.63%; under `Cc1ccc(NC(=O)COC(=O)CNC(=O)c2ccc(Cl)cc2Cl)cc1S(=O)(=O)N1CCOCC1`, -20.3%.
Under `COc1ccc(NC(=O)CN(C)C(=O)c2cc(-c3ccc(C)o3)nc3ccccc23)cc1` stands 54.9% (active).

By inhibition is commonly meant the relative decrease from the control value, in per cent.
